HTR5A ag – HTR5A agonists in luminescence cell assay, primary screen, counter-screen for OPRM1-OPRD1 heterodimer agonist project, full-deck HTS; 5-hydroxytryptamine receptor 5A (Homo sapiens), P47898; cell-based; activation, % at 9.3 µM; hit rate 0.61% among 340,000; in the data active means activation mostly above about 9.5%, no sharp cut-off; inactive means mostly below about 7.6%
DAGLB inh – DAGLB lipase inhibitors, primary screen, biochemical, fluorescence, HTS. HEK293T DAGLB membrane lysate, EnzChek fluorogenic substrate. Diacylglycerol lipase-beta (Homo sapiens), Q8NCG7. hit rate 0.059% among 340,000. inhibition, % at 5.17 µM; in the data active means inhibition above about 34%
Arr AP2 block – inhibitors of beta-arrestin/AP2 binding, primary screen, biochemical, GPCR trafficking, flow cytometry. beta-arrestin 1 C-terminal peptide binding to AP2 beta2-adaptin appendage (human). FITC-arrestin peptide / GST-AP2 beads; AP2 beta2 appendage carries R879A mutation. inhibition, % at 10 µM. hit rate 0.31% among 340,000. AID 504490, 2011;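 active means inhibition above a set limit, near 3 SD of compounds lacking own fluorescence, cut at about 54% in these data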
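Test system: GST-tagged AP2 beta2-adaptin appendage (R879A) on 4 µm glutathione beads; also added: fluorescein-tagged arrestin peptide at 50 nM final; timing: 12 min plus 1 h, RT; signal: flow cytometry, FL1 (488/535 nm); read-out: percent drop in bead-associated FITC signal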
HTR5A inv ctr – HTR5A inverse agonists in luminescence cell assay, primary screen, counter-screen for OPRM1-OPRD1 heterodimer inverse agonist project, full-deck HTS | 5-hydroxytryptamine receptor 5A (Homo sapiens), P47898 | HTR5A cell line, inverse agonism | inhibition, % at 9.3 µM | hit rate 0.083% among 340,000 | AID 504634, 2011; in the data active means inhibition mostly above about 23%, no sharp cut-off; inactive means mostly below about 18%
MOR-DOR inv ag – inverse agonists of MOR-DOR heterodimerization, primary screen, cell-based, luminescence. Mu-type opioid receptor (Homo sapiens) + Delta-type opioid receptor (Homo sapiens), …. cell-based MOR-DOR heterodimer luminescence, inverse agonism. inhibition, % at 9.3 µM. hit rate 0.21% among 340,000; in the data active means inhibition above about 22%, passing the limit was not always enough
Target sequence (P35372 whole entry, looked up): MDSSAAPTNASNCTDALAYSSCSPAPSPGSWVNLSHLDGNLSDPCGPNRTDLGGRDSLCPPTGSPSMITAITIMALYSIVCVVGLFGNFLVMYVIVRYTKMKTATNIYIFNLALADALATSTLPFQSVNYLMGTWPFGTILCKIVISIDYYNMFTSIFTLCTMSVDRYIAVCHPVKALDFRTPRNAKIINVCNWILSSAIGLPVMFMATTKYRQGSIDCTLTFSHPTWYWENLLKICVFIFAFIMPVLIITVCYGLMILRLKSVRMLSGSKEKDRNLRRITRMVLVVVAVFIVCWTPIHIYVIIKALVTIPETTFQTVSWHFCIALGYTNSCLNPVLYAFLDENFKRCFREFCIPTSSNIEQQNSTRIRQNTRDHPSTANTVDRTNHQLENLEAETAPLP
Target sequence (P41143 whole entry, looked up): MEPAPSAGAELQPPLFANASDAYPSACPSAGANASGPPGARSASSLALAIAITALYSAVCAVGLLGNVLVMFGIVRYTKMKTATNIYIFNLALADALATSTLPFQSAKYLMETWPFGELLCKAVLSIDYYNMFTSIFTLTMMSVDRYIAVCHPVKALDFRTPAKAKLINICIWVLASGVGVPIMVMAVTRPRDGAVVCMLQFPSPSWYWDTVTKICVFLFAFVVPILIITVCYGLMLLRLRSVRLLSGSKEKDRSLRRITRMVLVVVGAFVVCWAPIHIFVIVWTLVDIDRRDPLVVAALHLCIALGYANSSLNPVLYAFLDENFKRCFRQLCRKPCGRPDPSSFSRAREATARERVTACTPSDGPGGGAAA
MOR-DOR ag – agonists of OPRM1-OPRD1 heterodimerization, primary screen, cell-based, luminescence. activation, % at 9.3 µM. Mu-type opioid receptor (Homo sapiens) + Delta-type opioid receptor (Homo sapiens), …. hit rate 0.3% among 340,000. AID 504326, 2011. cells; in the data active means activation above about 18%
Large screens that a line does not name were inactive. The list is not random: actives were taken first. Their share in the collection is about 1.4%.

COc1cccc(CN(C)C(=O)c2cccc(NC(=O)CC3SC(N4CCCCC4)=NC3=O)c2)c1OC (stereo unspecified)	none
COc1c(Cl)cc(Cl)cc1/C=N/NC(=O)c1nnn(-c2nonc2N)c1CN1CCC(C)CC1	HTR5A ag 11.0
CCOc1ccc(S(=O)(=O)Nc2ccc(Cl)cn2)c(C)c1C	none
Nc1ccc(S(=O)(=O)c2ccc(NC(=O)c3cccnc3)cc2)cc1	none
Cc1ccc(OCCN(C)C(=O)CC2C(=O)NCCN2CC(C)(C)C)cc1 (stereo unspecified)	none
C/C(=N\NC(=O)c1nnn(-c2nonc2N)c1CN1CCC(C)CC1)c1ccc(Br)cc1	none (no result: HTR5A ag, Arr AP2 block, HTR5A inv ctr, MOR-DOR inv ag, MOR-DOR ag)
CCOC(=O)c1c(-c2ccc(-c3ccccc3)cc2)csc1NC(=O)CCN1CCOCC1	HTR5A ag 10.9
COc1ccc(-c2csc(NC(=S)NC(=O)/C=C/c3ccco3)n2)cc1OC	none
O=c1c2ccccc2nc(/C=C/c2ccccc2)n1CCCO	HTR5A ag 9.9
O=C(c1ccccc1)c1ccc2ccccc2c1	none
O=C1[C@H]2[C@@H](c3ccccc3)N[C@]3(CCCN(Cc4ccc(Br)cc4)C3=O)[C@H]2C(=O)N1Cc1ccccc1	none (no result: HTR5A ag, Arr AP2 block, HTR5A inv ctr, MOR-DOR inv ag, MOR-DOR ag)
O=C(COC(=O)c1ccc2c(=O)n3c(nc2c1)CCC3)Nc1ccccc1F	HTR5A ag 11
C/C=C(\C)CN1CCC(n2nccc2NC(=O)CCCc2ccccc2)CC1	HTR5A ag 12
O=C(C#Cc1ccccc1)Nc1cccc(F)c1	none
CC(C)(C)C(=O)N1CCC(O)(CS(=O)(=O)Cc2ccc(Cl)cc2)CC1	HTR5A ag 12
COc1ccc(C2C3=C(Nc4ncnn42)c2ccccc2CCC3)cc1 (stereo unspecified)	none
CSc1ncnc2c1ncn2CCCNCC(c1ccccc1)c1ccccc1	none (no result: HTR5A ag, Arr AP2 block, HTR5A inv ctr, MOR-DOR inv ag, MOR-DOR ag)
Cc1cc(NS(=O)(=O)c2ccc(NC(=O)c3ccc([N+](=O)[O-])cc3)cc2)nc(C)n1	none (no result: HTR5A ag, Arr AP2 block, HTR5A inv ctr, MOR-DOR inv ag, MOR-DOR ag)
CC(C)n1nc(C(=O)OCC(=O)c2c[nH]c3ccccc23)c2ccccc2c1=O	HTR5A ag 10
N#CC1C(=O)NC(c2ccccc2)=CC1c1ccccc1 (stereo unspecified)	HTR5A inv ctr 52, MOR-DOR inv ag 69
O=C(COc1ccccc1)N/N=C/c1ccc(O[C@@H]2O[C@H](CO)[C@@H](O)[C@H](O)[C@H]2O)cc1	HTR5A ag 13
N#Cc1nc(Nc2cc(F)cc(F)c2)c2ncn(CC(F)F)c2n1	none
CC(=O)n1cc(N(C(=O)CCl)c2ccccc2)c2ccccc21	HTR5A ag 57, MOR-DOR ag 65
COc1ccc(C(CNC(=O)C2CC(=O)N(Cc3ccc(C)cc3)C2)N(C)C)cc1 (stereo unspecified)	none
CC(=O)N(CCc1ccccc1)c1ccc2c(c1)C1CC2CCN1C(=O)OCc1ccccc1 (stereo unspecified)	none (no result: HTR5A ag, Arr AP2 block, HTR5A inv ctr, MOR-DOR inv ag, MOR-DOR ag)
CC1Cc2ccccc2N1S(=O)(=O)c1cccc(C(=O)Nc2cccnc2)c1 (stereo unspecified)	none
C[C@@H]1CN([C@@H](C)CO)C(=O)c2ccccc2-c2ccccc2CO[C@@H]1CN(C)S(=O)(=O)c1ccc(C(F)(F)F)cc1	none (no result: HTR5A ag, Arr AP2 block, HTR5A inv ctr, MOR-DOR inv ag, MOR-DOR ag)
CC1(C)CC(=O)C=C(c2ccc(-c3ccc(OC(F)(F)F)cc3)cc2)C1=O	none (no result: HTR5A ag, Arr AP2 block, HTR5A inv ctr, MOR-DOR inv ag, MOR-DOR ag)
Cc1cccc(OC(=O)c2ccc3nccnc3c2)c1	HTR5A ag 9.4
CCn1nc(C(=O)OCC(=O)N2CCc3ccccc32)c2ccccc2c1=O	HTR5A ag 14
CN(CC(=O)NCc1ccco1)CC(=O)Nc1ccc(F)c(F)c1F	HTR5A ag 10.6
CC1=CC2C(C(O)CC3(C)C2CC(C)C32OCOC23COCO3)C2(C)C/C(=C\O)C(=O)C=C12 (stereo unspecified)	HTR5A ag 31.3, MOR-DOR ag 25.6
Cc1ccc(-n2c(=O)[nH]c3c(C(N)=O)nc(-c4ccc(C)o4)nc32)cc1	HTR5A ag 11
Cc1cc(C)c2sc(N(CCCN(C)C)C(=O)c3ccc(S(=O)(=O)N4CCc5ccccc5C4)cc3)nc2c1	HTR5A ag 33, MOR-DOR ag 29

Screens (PubChem BioAssay)
